Only some compounds are listed: those with a hit (about 1.5% of all), similar ones and a draw of the others.
Wnt bcat act = Wnt/beta-catenin pathway activators, primary screen, cell-based, plate reader, single point | Wnt/beta-catenin reporter cell assay, activator | activation, % at 9.35 µM | hit rate 1.2% among 300,000; in the data active = activation above about 30%, passing the limit was not always enough; inconclusive = no clear call, values can overlap the other calls;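 also: 0% = neutral control wells and 100% = positive control wells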
PGC1a acetyl inh = inhibitors of PGC1a acetylation signal, primary screen, cell-based, U2OS, AlphaScreen, inhibitor mode | AlphaScreen anti-acetyl-lysine; with virally co-expressed GCN5 acetyltransferase | inhibition, % at 15.6 µM | hit rate 0.17% among 350,000 | AID 651687, 2012;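 active = every replicate shows inhibition of at least 40%; inconclusive = mean inhibition at least 40% but some replicate below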;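 also: 0% = neutral control wells and 100% = positive control wells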
MITF TRPM1 HTS = activators of MITF-driven TRPM1 promoter reporter, primary screen, cell-based, SK-MEL-5, luciferase, single point. AID 588334, 2011. hit rate 0.75% among 300,000. activation, % at 12.5 µM. SK-MEL-5 TRPM1-promoter luciferase, 24 h; % of positive control, neutral wells = 0;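 active = mean activation of at least 80% with every replicate also reaching 80%; inconclusive = mean reaches 80% but some replicate falls short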;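 also: 0% = neutral control wells and 100% = parthenolide positive control wells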
Cneo AK release = Cryptococcus neoformans cell lysis inducers, primary screen, AK release luminescence, single concentration; lysis activity, % at 15 µM; hit rate 0.2% among 360,000; C. neoformans lysis, adenylate kinase release luminescence, 4 h; normalised: neutral wells 0, clomiphene wells 100;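 active = mean lysis activity across replicates of at least 80%, whatever share of replicates individually reach that level; inactive = mean lysis activity below 80%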
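Material: C. neoformans cells | Amount: Yeast cell density of 5 × 10^6 cells/mL | Medium: Fresh YPD growth medium | Dosing: Single dose | Times: Static 4 h at 37 °C with compound, 1 h detection | Detection: AK luminescence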
An asterisk follows results filed as active; ? = inconclusive; / = no result shown.

SMILES	Wnt bcat act	PGC1a acetyl inh	MITF TRPM1 HTS	Cneo AK release
CC1CCCN(CCCOc2ccc(Cl)cc2Br)C1 (configuration not stated)	7.9	/	20.4	/
O=C(Nc1ccc2c(c1)N(S(=O)(=O)c1cccs1)CCC2)c1c(F)cccc1F	1.5	/	-5.3	-0.1
c1ccc(-c2csc(Nc3ccc4c(c3)OCCO4)n2)cc1	45.9*	8.3	23.0	-4.8
CO[C@H]1CN(C)C(=O)c2cc(NC(=O)c3cc(C)on3)ccc2OC[C@H](C)N(C(=O)C2CC2)C[C@H]1C	/	7.4	/	-4.2
CCCCNc1ccc2c(c1)C1CC2CCN1C(=O)OCc1ccccc1 (configuration not stated)	10.7	-9.6	125.5*	-1.0
CCC(=O)N1CC(=O)N2[C@H](CO)[C@@H](c3ccc(C#Cc4cccc(OC)c4)cc3)[C@@H]2C1	/	7.9	/	/
COc1cccc(NC(=O)NC2CCCCCCC2)c1	13.5	/	89.4*	-1.0
COc1cccc(NC(=O)C(=S)NC2CCCCC2)c1	10.7	/	84.1*	-2.8
Cc1nc2ccc(NC(=O)Cc3cccs3)cc2s1	61.3*	5.2	88.1*	-3.4
C[C@@H]1CCCCO[C@H](CN(C)C(=O)Cc2ccccc2)[C@@H](C)CN([C@@H](C)CO)C(=O)c2cc(NC(=O)CCC(F)(F)F)ccc2O1	/	2.3	/	-3.4
c1ccc(CNc2ncnc3c2oc2ccccc23)nc1	56.4*	14.4	44.9	-1.7
COc1cccc2cc(CC(=O)c3ccc(C)cc3C)c(=O)oc12	14.2	-19.1	90.1*	-2.6
CCCC#Cc1ccc2c(c1)[C@@H]1[C@@H](CCN1S(=O)(=O)c1ccccc1)[C@@H](CO)N2C	/	1.4	/	8.9
C[C@H]1CN([C@@H](C)CO)S(=O)(=O)c2ccc(Br)cc2O[C@H]1CN(C)C(=O)C1CCCCC1	/	-12.4	/	/
O=C1CC(c2ccccc2)Sc2nc3ccccc3n21 (configuration not stated)	34.6*	-1.6	56.7	/
CCN(CC)c1ccc(/C=N/NC(=O)c2ccoc2C)c(O)c1	46.7*	23.7	-16.4	0.1
CCn1c(N)nc2c1c(=O)n(C)c(=O)n2C	3.1	-4.9	12.1	-0.6
CCCN1C[C@@H](C)[C@@H](OC)CN(C)C(=O)c2ccc(NC(=O)c3ccccc3)cc2OC[C@@H]1C	/	8.2	/	0.9
Cn1cnc2c1c(=O)n(Cc1cccc(Br)c1)c(=O)n2C	2.2	7.7	/	0.2
Fc1ccc(/C=C/c2nnc(-c3cccs3)o2)cc1	53.2*	/	66.3	/
O=C(CSc1nnc(NC(=O)c2ccccc2[N+](=O)[O-])s1)NC1CCCC1	0.7	/	-7.1	-6.9
CCS(=O)(=O)c1ccc(C=NNc2nc3ccccc3o2)cc1	-2.9	/	103.6*	/
C#CCNC(=O)/C=C/c1ccc(C)cc1	27.5	-3.9	91.4*	-0.8
Cc1ccc(Sc2cc(C)nc(-c3ccccn3)n2)cc1	33.0*	-2.5	/	31.0
Fc1ccccc1CSc1ncnc2c1ncn2C1CCCCO1 (configuration not stated)	47.6*	-15.9	88.7*	-1.0
SMILES	Wnt bcat act	PGC1a acetyl inh	MITF TRPM1 HTS	Cneo AK release
CCc1ccc(C(=O)CN(C#N)c2nc(C)cc(C)n2)cc1	-0.5	48.8*	0.3	0.6
N#Cc1c(-c2cccnc2)c2c([nH]c1=O)-c1ccccc1OC2	43.7*	-13.3	/	-4.3
N=c1oc2ccccc2cc1C(=O)Nc1ccc(F)cc1	37.9*	6.6	-11.7	-2.2
O=C(CN1CCOCC1)NCC[C@@H]1CC[C@H](NC(=O)Nc2ccc(C(F)(F)F)cc2)[C@@H](CO)O1	/	-12.0	/	-0.8
CNC(=O)C[C@@H]1CC[C@@H]2[C@@H](COc3ccc(NC(=O)Nc4ccc(C)cc4)cc3C(=O)N2C)O1	/	-10.5	/	4.2
Cc1ccnc(N/N=C/c2ccccc2)n1	22.2	-10.8	29.5	-0.9
Cc1cccc(C#Cc2ccccc2)n1	66.5*	-8.5	75.7	-1.3
Cc1occc1C(=O)N/N=C/c1cccc2ccccc12	18.3	/	97.4*	-0.5
CCN(CC)c1ccc(CNc2ccc3c(c2)ncn3CC)cc1	0.0	/	/	/
CC(=O)Nc1sc2c(c1C#N)CCCCC2	10.5	-1.3	0.1	4.9
C[C@H]1CN([C@@H](C)CO)S(=O)(=O)c2ccc(-c3cccc(C#N)c3)cc2O[C@H]1CN(C)Cc1cccc(F)c1	/	-23.4	/	-1.6
O=C(C[C@@H]1C=C[C@@H](NC(=O)NC2CCCC2)[C@@H](CO)O1)NCc1ccc(F)cc1	/	2.9	/	-2.5
O=C1CC(c2ccco2)Sc2nc3ccccc3n21 (configuration not stated)	46.5*	-3.9	-0.8	0.2
Cc1cc(C(=O)COC(=O)c2ccc(O)cc2)c(C)n1CC(F)(F)F	51.0*	3.9	/	-4.6
O=C(COc1ccc(Br)cc1Cl)NC(=O)NC1CCCC1	38.5*	5.2	93.3*	1.9
Nc1c(C(=O)Nc2ccc3c(c2)OCCO3)nnn1Cc1cccc(F)c1	?	/	114.9*	-6.3
Cn1cc(Br)c(C(=O)NNC(=O)Cc2ccc(Cl)cc2)n1	-1.4	-5.3	4.2	-0.5
CC(C)CC#Cc1cnc2c(c1)C(=O)N([C@H](C)CO)C[C@H](C)[C@@H](CN(C)Cc1ccccc1F)O2	/	-19.6	/	5.7
COc1ccc(/C=C2\CCn3c2nc2ccccc2c3=O)cc1OC	/	10.7	93.9*	3.4
CC1CCN(c2oc(-c3ccccc3Cl)nc2C#N)CC1	15.2	4.0	93.6*	0.3
Cc1sc2ncnc(SCC(=O)N3CCC(c4noc5ccc(F)cc45)CC3)c2c1C	/	0.9	1.8	-0.9
Cc1ccc(Nc2cc(C)nc(-c3ccccc3O)n2)cc1	42.4*	-8.4	/	10.3
CN1[C@@H]2c3ccc(-c4ccccc4F)c(=O)n3C[C@@H]2[C@@H](CO)[C@@H]1C(=O)Nc1nccs1	/	/	/	0.3
C/C=C/c1ccc([C@@H]2[C@@H](CO)N(C(=O)C3CC3)C23CN(S(=O)(=O)CC)C3)cc1	/	7.0	/	/
CCOC(=O)N1CCN(C(=O)c2cc(COc3ccc(F)cc3F)on2)CC1	12.8	0.7	20.4	-0.7
SMILES	Wnt bcat act	PGC1a acetyl inh	MITF TRPM1 HTS	Cneo AK release
CCNC(=O)C[C@@H]1CC[C@H]2[C@H](COc3ccc(NC(=O)c4ccc(F)cc4)cc3C(=O)N2C)O1	/	3.3	/	-5.1
CC(=O)c1ccc(N2CCN(C(=O)Cc3cccs3)CC2)cc1	-1.9	-18.5	6.5	153.2*
NC(=O)c1cc([N+](=O)[O-])ccc1NCc1cccc2ccccc12	-3.3	/	5.6	11.7
CC(=O)Nc1cccc(-c2nnc(-c3ccccc3)o2)c1	34.9*	-18.0	/	1.5
Clc1ccccc1OCc1nnc(-c2ccccc2)o1	?	/	88.2*	/
O=C(OCc1csc(-c2ccccc2)n1)c1ccc(O)cc1	0.6	/	97.6*	/
O=C(Nc1ccc(SC(F)F)cc1)c1ccc(F)cc1	16.8	1.4	86.8*	/
Cc1ccc(Cc2c(-c3ccc(C)cc3)nc3cc(C)ccn23)cc1	11.2	/	/	3.1
COc1ccc2cc(CCC(C)=O)ccc2c1	2.2	-13.3	108.1*	-6.4

Screening results from PubChem.
